In brackets after ≈: the same amount, converted by molar mass.
Key:
[1] = Inhibition of EthR in Mycobacterium tuberculosis H37Rv expressing GFP infected in mouse RAW264.7 cells assessed as concentration required to ethionamide-induced 50% inhibition of bacterial growth after 5 days by microscopic analysis; assay type: cell-based; settings: RAW264.7, 120 h
Outline: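 Raw264.7 macrophages infected with M. tuberculosis H37Rv-GFP (MOI 1:1, 2 h, 37 °C, shaking); extracellular bacilli killed with amikacin 20 μM for 1 h. Cells added to wells holding ethionamide fixed at 0.1 μg/mL plus ten 2-fold dilutions of compound. Incubated 5 days at 37 °C, 5% CO2. Macrophages stained with SYTO 60, then imaged by automated confocal microscopy. Read-out is % infected cells. EC50 is the mean of two experiments.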

[2] = system: RAW264.7; test: Inhibition of EthR in Mycobacterium tuberculosis H37Rv expressing GFP infected in mouse RAW264.7 cells assessed as potentiation of ethionamide-induced inhibition of intracellular bacterial growth after 5 days by microscopic analysis; assay type: cell-based
[3] = molecular target: HTH-type transcriptional regulator EthR (Mycobacterium tuberculosis, UniProt P9WMC1); test: Inhibition of Mycobacterium tuberculosis EthR interaction to ethA promoter after 5 mins by surface plasmon resonance assay
HTH-type transcriptional regulator EthR, sequence (P9WMC1 whole entry): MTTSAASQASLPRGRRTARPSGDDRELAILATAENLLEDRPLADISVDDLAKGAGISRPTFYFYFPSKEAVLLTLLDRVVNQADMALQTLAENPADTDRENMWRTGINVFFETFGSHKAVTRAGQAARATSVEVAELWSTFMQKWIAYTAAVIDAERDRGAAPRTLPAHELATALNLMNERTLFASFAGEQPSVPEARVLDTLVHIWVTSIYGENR

[4] = system: RAW264.7; test: Cytotoxicity against mouse RAW264.7 cells at > 30 uM; assay type: cell-based
[5] = Half life in CD1 mouse liver microsomes by LC-MS-MS analysis; assay type: ADME, Microsome
Outline: (§1)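 Male CD-1 mouse liver microsomes (0.6 mg protein/mL), compound 1 μM with 1% methanol vehicle, 5 mM MgCl2, 1 mM NADP, 5 mM glucose-6-phosphate, 0.4 U/mL G6PDH, 50 mM potassium phosphate pH 7.4, 37 °C, duplicates.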

[6] = system: Liver; test: (§2) Intrinsic clearance in CD1 mouse liver microsomes by LC-MS-MS analysis; assay type: ADME, Microsome; settings: mouse, microsomes; outline: as §1
[7] = Solubility of the compound at pH 7.4 after 24 hrs; assay type: physicochemical; settings: buffer
Outline: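 A 10 mM DMSO solution was diluted into PBS pH 7.4 or methanol and shaken gently 24 h at room temperature. It was then centrifuged and passed through a 0.45 μm filter. Filtrate was diluted in methanol and read by LC-MS-MS. Solubility was taken from the PBS/methanol mass-signal area ratio.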

[8] = as §2; assay type: ADME, Microsome; settings: CD1, mouse, liver microsomes; outline: as §1

SMILES	EC50 [1] [µM]	fold change (FC) [2]	other results
O=C(CCC(F)(F)F)N1CC(c2nc(-c3cccs3)no2)C1	> 5		
O=C(Cc1ccc(F)cc1)N1CCC(c2nc(-c3cccs3)no2)CC1	0.8	10	
COc1ccccc1CC(=O)N1CCC(c2nc(-c3cccs3)no2)CC1	> 5	10	
COc1ccc(CC(=O)N2CCC(c3nc(-c4cccs4)no3)CC2)cc1	> 5	10	
O=C(Cc1ccccn1)N1CCC(c2nc(-c3cccs3)no2)CC1	> 5	10	
CC(C)(C)CC(=O)N1CCC(c2nc(-c3cccs3)no2)CC1	> 5		
O=C(Cc1ccccc1)N1CCC(c2nc(-c3cccs3)no2)CC1	2.1	10	IC50 [3]: 5600 nM
O=C(Cc1cccc(F)c1)N1CCC(c2nc(-c3cccs3)no2)CC1	> 5	10	
O=C(CCC(F)(F)F)N1CC[C@H](c2nc(-c3cccs3)no2)C1	1.6		
O=C(CCC(F)(F)F)NCCCc1nc(-c2cccs2)no1	> 5		
CC(C)C[C@H](N)C(=O)N1CCC(c2nc(-c3cccs3)no2)CC1	> 5		
O=C(c1ccccc1)N1CCC(c2nc(-c3cccs3)no2)CC1	> 5	10	
O=C(Cc1ccncc1)N1CCC(c2nc(-c3cccs3)no2)CC1	> 5	10	
Cc1cccc(CC(=O)N2CCC(c3nc(-c4cccs4)no3)CC2)c1	> 5	10	
O=C(Cc1ccc(C(F)(F)F)cc1)N1CCC(c2nc(-c3cccs3)no2)CC1	> 5	10	
O=C(CCC(F)(F)F)N1CCC[C@@H](c2nc(-c3cccs3)no2)C1	> 5		
CCCCC(=O)N1CCC(c2nc(-c3cccs3)no2)CC1	1.1		
CCCC(=O)N1CCC(c2nc(-c3cccs3)no2)CC1	2.1		
O=C(CC1CCCCC1)N1CCC(c2nc(-c3cccs3)no2)CC1	0.3		Activity [4]: Toxic
O=C(Cc1ncc[nH]1)N1CCC(c2nc(-c3cccs3)no2)CC1	> 5	10	

SMILES	EC50 [1] [µM]	fold change (FC) [2]	other results
CC(C)(C)CCC(=O)N1CCC(c2nc(-c3cccs3)no2)CC1	> 5		
COCC(=O)N1CCC(c2nc(-c3cccs3)no2)CC1	> 5		
O=C(CCC(F)(F)F)N1CCC[C@H](c2nc(-c3cccs3)no2)C1	> 5		
O=C(Cc1ccccc1F)N1CCC(c2nc(-c3cccs3)no2)CC1	> 5	10	
O=C(CCC(F)(F)F)N1CCC(c2nc(-c3cccs3)no2)CC1	0.1		Activity [4]: Non-toxic; half-life [5]: 5 min; CL [6]: 213 µL/min/mg
CCC(=O)N1CCC(c2nc(-c3cccs3)no2)CC1	> 5		
O=C(NCC(F)(F)F)N1CCC(c2nc(-c3cccs3)no2)CC1	> 5		
CC(C)CCC(=O)N1CCC(c2nc(-c3cccs3)no2)CC1	0.1		Activity [4]: Toxic
CC(CC(F)(F)F)C(=O)N1CCC(c2nc(-c3cccs3)no2)CC1 (stereo unspecified)	> 5		
CC1CCC(CC(=O)N2CCC(c3nc(-c4cccs4)no3)CC2)CC1 (stereo unspecified)	> 5		
O=C(Cc1cccs1)N1CCC(c2nc(-c3cccs3)no2)CC1	0.1		IC50 [3]: 500 nM; solubility at 24 h [7]: 22 µg/mL (≈ 61.2 µM); half-life [5]: 3 min; microsomal CLint [8]: 412 µL/min/mg
CC(C)CC(O)C(=O)N1CCC(c2nc(-c3cccs3)no2)CC1 (stereo unspecified)	> 5		
O=C(Cc1ccc(Cl)cc1)N1CCC(c2nc(-c3cccs3)no2)CC1	2.2	10	
Cc1ccc(CC(=O)N2CCC(c3nc(-c4cccs4)no3)CC2)cc1	> 5	10	
COCCC(=O)N1CCC(c2nc(-c3cccs3)no2)CC1	> 5		
O=C(Cc1ccccc1Cl)N1CCC(c2nc(-c3cccs3)no2)CC1	> 5	10	
O=C(CC1CCCC1)N1CCC(c2nc(-c3cccs3)no2)CC1	0.4		Activity [4]: Toxic
CC(C)CC(=O)N1CCC(c2nc(-c3cccs3)no2)CC1	2.5		
O=C(Cc1cccc(Cl)c1)N1CCC(c2nc(-c3cccs3)no2)CC1	> 5	10	
[N-]=[N+]=NCC(=O)N1CCC(c2nc(-c3cccs3)no2)CC1	1.2		

SMILES	EC50 [1] [µM]	fold change (FC) [2]	other results
O=C(CC1CC1)N1CCC(c2nc(-c3cccs3)no2)CC1	0.2		IC50 [3]: 1100 nM; Activity [4]: Non-toxic; solubility at 24 h [7]: 64 µg/mL (≈ 202 µM)
O=C(Cc1cccnc1)N1CCC(c2nc(-c3cccs3)no2)CC1	> 5	10	
CC(C)[C@H](N)C(=O)N1CCC(c2nc(-c3cccs3)no2)CC1	> 5		
CC(=O)N1CCC(c2nc(-c3cccs3)no2)CC1	> 5		
O=C(CC(O)C(F)(F)F)N1CCC(c2nc(-c3cccs3)no2)CC1 (stereo unspecified)	> 5		
Cc1ccccc1CC(=O)N1CCC(c2nc(-c3cccs3)no2)CC1	> 5	10	
O=C(Cc1ccccc1C(F)(F)F)N1CCC(c2nc(-c3cccs3)no2)CC1	> 5	10	
CC(C)NCC(O)COc1cccc2ccccc12 (stereo unspecified) [PROPRANOLOL]			half-life [5]: 13 min
O=C(CCC(F)(F)F)N1CC[C@@H](c2nc(-c3cccs3)no2)C1	0.4		Activity [4]: Non-toxic; solubility at 24 h [7]: 80 µg/mL (≈ 232 µM); half-life [5]: 298 min
N#CCC(=O)N1CCC(c2nc(-c3cccs3)no2)CC1	1.5		solubility at 24 h [7]: 194 µg/mL (≈ 642 µM); half-life [5]: 91 min; microsomal CLint [8]: 11 µL/min/mg
O=C(CC(F)(F)F)N1CCC(c2nc(-c3cccs3)no2)CC1	1.3		
CC(CC(=O)N1CCC(c2nc(-c3cccs3)no2)CC1)C(F)(F)F (stereo unspecified)	> 5		
O=C(CCc1cccs1)N1CCC(c2nc(-c3cccs3)no2)CC1	> 5	10	
O=S(=O)(CCC(F)(F)F)N1CCC(c2nc(-c3cccs3)no2)CC1	> 5		
O=C(O)CCC(=O)N1CCC(c2nc(-c3cccs3)no2)CC1	> 5		
O=C(CCC(F)(C(F)(F)F)C(F)(F)F)N1CCC(c2nc(-c3cccs3)no2)CC1	> 5		
O=C(Cc1cccc(C(F)(F)F)c1)N1CCC(c2nc(-c3cccs3)no2)CC1	> 5	10	
O=C(CCC1CCCCC1)N1CCC(c2nc(-c3cccs3)no2)CC1	1.8		
COc1cccc(CC(=O)N2CCC(c3nc(-c4cccs4)no3)CC2)c1	> 5	10	

— ChEMBL document CHEMBL1773054, “Ethionamide boosters: synthesis, biological activity, and structure-activity relationships of a series of 1,2,4-oxadiazole EthR inhibitors” (J Med Chem, 2011)
